This assay concerns the target Sodium-dependent dopamine transporter (Rattus norvegicus, UniProt P23977). Description: Binding affinity for dopamine transporters in rat brain tissue. An outline of the steps: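 Crude membrane fraction from rat corpus striatum homogenate. Nonspecific binding defined with 30 μM methylphenidate. Each agent tested at six concentrations in duplicate. Concentration-inhibition curves computer-fit for IC50 ± SEM, converted to Ki = IC50/(1 + [L/Kd]).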
Chain of Sodium-dependent dopamine transporter (P23977 whole entry): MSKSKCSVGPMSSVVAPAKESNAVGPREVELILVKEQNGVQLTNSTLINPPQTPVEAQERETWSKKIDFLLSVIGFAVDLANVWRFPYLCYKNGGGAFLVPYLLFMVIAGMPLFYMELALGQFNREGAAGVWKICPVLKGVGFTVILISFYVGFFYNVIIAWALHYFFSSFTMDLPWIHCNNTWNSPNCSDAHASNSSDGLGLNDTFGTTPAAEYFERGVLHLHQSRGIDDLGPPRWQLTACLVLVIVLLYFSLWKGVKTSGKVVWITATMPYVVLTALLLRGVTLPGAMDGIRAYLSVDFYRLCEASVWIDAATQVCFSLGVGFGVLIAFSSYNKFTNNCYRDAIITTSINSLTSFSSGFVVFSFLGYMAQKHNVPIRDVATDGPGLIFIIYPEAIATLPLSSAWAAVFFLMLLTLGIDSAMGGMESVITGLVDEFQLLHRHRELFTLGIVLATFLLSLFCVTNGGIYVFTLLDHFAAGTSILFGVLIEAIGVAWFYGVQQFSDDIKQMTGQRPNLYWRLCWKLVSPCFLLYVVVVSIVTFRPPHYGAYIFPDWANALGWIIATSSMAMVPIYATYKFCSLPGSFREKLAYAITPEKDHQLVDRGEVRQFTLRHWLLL
Consider `COC(=O)[C@H]1C(c2cc[c]([Sn]([CH3])([CH3])[CH3])cc2)C[C@H]2CCC1N2CCCF` (stereo partly drawn) [(2S,5R)-8-(3-Fluoro-propyl)-3-(4-trimethylstannanyl-phenyl)-8-aza-bicyclo[3.2.1]octane-2-carboxylic acid methyl ester], for which the Ki (as a rule, the equilibrium dissociation constant of an inhibitor or competing ligand from its target) is > 10 µM. In the case of `COC(=O)[C@H]1C(c2cc[c]([Sn]([CH3])([CH3])[CH3])cc2)C[C@H]2CCC1N2CCF` (stereo partly drawn) [(2S,5R)-8-(2-Fluoro-ethyl)-3-(4-trimethylstannanyl-phenyl)-8-aza-bicyclo[3.2.1]octane-2-carboxylic acid methyl ester], the Ki is > 10 µM. For `CC(C)OC(=O)[C@H]1C(c2cc[c]([Sn]([CH3])([CH3])[CH3])cc2)C[C@H]2CCC1N2CCF` (stereo partly drawn) [(2S,5R)-8-(2-Fluoro-ethyl)-3-(4-trimethylstannanyl-phenyl)-8-aza-bicyclo[3.2.1]octane-2-carboxylic acid isopropyl ester], the Ki is 1.15 µM. As to `CC(C)OC(=O)[C@H]1C(c2cc[c]([Sn]([CH3])([CH3])[CH3])cc2)C[C@H]2CCC1N2CCCF` (stereo partly drawn) [(2S,5R)-8-(3-Fluoro-propyl)-3-(4-trimethylstannanyl-phenyl)-8-aza-bicyclo[3.2.1]octane-2-carboxylic acid isopropyl ester], the Ki was > 10 µM.

Values taken from BindingDB's records for doi:10.1021/jm00037a004 (Research Biochemicals International, 1994).
